Measured values published in ChEMBL document CHEMBL2057185, “Analogs of N'-hydroxy-N-(4H,5H-naphtho[1,2-d]thiazol-2-yl)methanimidamide inhibit Mycobacterium tuberculosis methionine aminopeptidases” (Bioorg Med Chem, 2012).
Converted amounts (≈) assume the structure as drawn. The source made the active and inactive calls. The rule behind the calls is not given here.

Columns and labels:
[1] = Inhibition of Mycobacterium tuberculosis C-terminal His6-tagged MetAP1A using methionylprolyl-p-nitroanilide as substrate incubated for 20 mins prior to substrate addition measured for 20 mins by spectrophotometry in presence of Co2+
Procedure, shortened: (§1)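 Coupled colorimetric assay in 40 mM HEPES pH 7.5, 100 mM NaCl, 10 µM CoCl₂ or MnCl₂. Enzyme was 200 nM MetAP1a or 100 nM MetAP1c, with 1.5 U/mL Bacillus coagulans proline aminopeptidase as coupling enzyme. Eleven inhibitor levels (0.049–50 µM) were preincubated 20 min at room temperature. Met-Pro-pNA was added to 600 µM final, and A405 was followed 20 min against DMSO wells. IC50 came from nonlinear regression, averaging ≥3 independent triplicate experiments ± SD.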

[2] = Inhibition of Mycobacterium tuberculosis C-terminal His6-tagged MetAP1A using methionylprolyl-p-nitroanilide as substrate incubated for 20 mins prior to substrate addition measured for 20 mins by spectrophotometry in presence of Mn2+; procedure, shortened: as §1
[3] = tested on: Mycobacterium tuberculosis; test: Antimycobacterial activity against Mycobacterium tuberculosis H37Rv after 2 weeks; format: functional; details: 336 h
Procedure, shortened: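 Each well received log-phase M. tuberculosis H37Rv diluted to ≈10⁶ CFU/mL in 7H9. An uninoculated sterile control was included. Plates were sealed and incubated 37 °C for two weeks.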

[4] = Inhibition of Mycobacterium tuberculosis N-terminal His6-tagged MetAP1C using methionylprolyl-p-nitroanilide as substrate incubated for 20 mins prior to substrate addition measured for 20 mins by spectrophotometry in presence of Mn2+; procedure, shortened: as §1
[5] = Inhibition of Mycobacterium tuberculosis N-terminal His6-tagged MetAP1C using methionylprolyl-p-nitroanilide as substrate incubated for 20 mins prior to substrate addition measured for 20 mins by spectrophotometry in presence of Co2+; procedure, shortened: as §1
[6] = Chemical stability of the compound in Middlebrook 7H9 broth at 200 ug/mL after 10 days by HPLC analysis; format: physicochemical; details: 240 h
[7] = Mn2+ chelation activity of the compound at 10 uM; format: functional
Procedure, shortened: (§2)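 UV-vis spectra were recorded for compounds at 10 µM in MetAP assay buffer, with and without 10 µM cobalt or manganese chloride.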

[8] = Co2+ chelation activity of the compound at 10 uM; format: functional; procedure, shortened: as §2
[9] = Inhibition of Mycobacterium tuberculosis MetAP1A expressed in Escherichia coli using Met-AMC as substrate in presence of Mn2+
[10] = Inhibition of Mycobacterium tuberculosis MetAP1C expressed in Escherichia coli using Met-AMC as substrate in presence of Mn2+
[11] = tested on: Mycobacterium tuberculosis; test: Antimycobacterial activity against Mycobacterium tuberculosis H37Rv ATCC 27294 after 7 days by microplate alamar blue assay; format: functional; details: H37Rv ATCC 27294, 168 h

Structure (SMILES)	IC50 [1] [µM]	IC50 [2] [µM]	MIC [3] [µg/mL]	IC50 [4] [µM]	IC50 [5] [µM]	Stability [6]	Activity [7]	Activity [8]	IC50 [9] [µM]	IC50 [10] [nM]	MIC [11] [µg/mL]
COc1ccc(-c2csc(N/C=N\O)n2)cc1OC	> 20	> 20	200 (≈ 716 µM)	7	6.6						
O/N=C\Nc1nc2c(s1)CCCc1cc3c(cc1-2)OCO3	15.4	> 50	> 200	14.5	1.4						
COc1ccc2c(c1)CCc1sc(/N=C/c3ccccc3O)nc1-2	> 50	> 50		> 50	> 50						
COc1ccc2c(c1)CCc1sc(/N=C/c3ccco3)nc1-2	> 50	> 50		> 50	> 50						
Nc1nc2c(s1)CCc1ccccc1-2	> 50	> 50		> 50	> 50						
COc1ccc2c(c1)-c1nc(NC=NO)sc1CC2	1.9	> 50	200 (≈ 726 µM)	2.33	0.64	Stable					
O/N=C\Nc1nc2c(s1)CCOc1cc3c(cc1-2)OCO3	1.26	24.5	> 200	3.13	0.38	Stable	Active	Active			
O/N=C\Nc1nc2c(s1)CCc1cc3c(cc1-2)OCO3	15.4	> 20	> 200	12.5	> 20						
CN(C)/C=N/c1nc2c(s1)CCc1ccccc1-2	28.9	27.7		> 50	36.3						
O=C1C(Br)=C(Br)C(=O)c2ccccc21 [2,3-Dibromo-1,4-naphthoquinone]	1.14		25 (≈ 79.1 µM)		0.71						
CCCCCCCCC(=O)Nc1nc2c(s1)CCc1cc(OC)ccc1-2	> 50	> 50		> 50	> 50						
COc1ccc2c(c1)CCc1sc(N/C=N\O)nc1-2	5.35	> 50	> 200	> 50	1.33	Stable					
O/N=C\Nc1nc2c(s1)COc1cc3c(cc1-2)OCO3	1.43	> 10	100 (≈ 343 µM)	4.4	0.73		Active	Active			
COc1ccc2c(c1)CCc1sc(N)nc1-2	> 50	> 50		> 50	> 50						
COc1ccc2c(c1)OCc1sc(N/C=N\O)nc1-2	4.9	4.7	> 200	> 50	> 50		Active	Active			
CCCCCCCCC(=O)Nc1nc2c(s1)CCc1ccccc1-2	> 50	> 50		> 50	> 50						
COc1ccc2c(c1)Cc1sc(N/C=N\O)nc1-2	> 50	> 50	100 (≈ 383 µM)	> 50	> 50						
O/N=C\Nc1nc2c(s1)CCc1ccccc1-2	11.5	> 50	100 (≈ 408 µM)	> 50	1.05	Stable					
CO[C@@H](C(=O)NCCOc1c(C)cc(C)cc1C)[C@H](O)[C@@H](O)[C@H](O)/C=C/C(C)(C)C									6.9	540	18.5 (≈ 43.7 µM)
COc1ccc2c(c1)CCc1sc(NC(=O)[C@H](C)O)nc1-2	> 50	> 50		> 50	> 50						
COc1ccc2c(c1)OC(c1ccccc1)c1sc(N/C=N\O)nc1-2 (configuration not stated)	6.7	9.7	> 200	> 50	> 50						
COc1ccc2c(c1)CCc1sc(NC(C)=O)nc1-2	> 50	> 50		> 50	> 50						
COc1cccc2c1CCc1sc(N/C=N\O)nc1-2	11.3	11.7	> 200	10.3	1.89						
COc1cc2c(cc1OC)-c1nc(N/C=N\O)sc1CC2	14.6	14.6	> 200	> 50	3.77						
